ChEMBL document CHEMBL4376814, “Novel cyclin-dependent kinase 9 (CDK9) inhibitor with suppression of cancer stemness activity against non-small-cell lung cancer” (Eur J Med Chem, 2019)
Activity calls are given as the source filed them. The calls are words filed in the database; no cut-off is given here.

How the values were obtained:
SiHa = assay: Antiproliferative activity against human SiHa cells assessed as inhibition of cell viability at 500 nM after 72 hrs by CCK-8 assay relative to control; format: functional
How it was run: (§1)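 Single-concentration viability screen using CCK-8. Cells were seeded at 3000/well and treated for 72 h. A450 read after 1-4 h with reagent. Percent inhibition calculated against untreated control and blank wells as (Ac−As)/(Ac−Ab)×100%.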

[1] = biological target: CDK12/Cyclin K (Homo sapiens) (UniProt O75909+Q9NYV4); assay: Inhibition of human full length recombinant CDK12/cyclinK at 1 uM using RSRSRSRSRSRSRSR as substrate incubated for 120 mins in presence of [gamma-33P]ATP at by radiometric assay relative to control; format: protein-complex assay
[2] = biological target: Homeodomain-interacting protein kinase 4 (Homo sapiens) (UniProt Q8NE63); assay: Inhibition of recombinant full-length human HIPK4 at 1 uM using RRRFRPASPLRGPPK as substrate measured after 40 mins in presence of [gamma33P]ATP by scintillation counting method relative to control
A549 = assay: Antiproliferative activity against human A549 cells assessed as inhibition of cell viability at 10 uM after 72 hrs by CCK-8 assay relative to control; format: functional; conditions: A549, 72 h; how it was run: as §1
[3] = biological target: Serine/threonine-protein kinase pim-3 (Homo sapiens) (UniProt Q86V86); assay: Inhibition of recombinant human Pim-3 (2 to end residues) at 1 uM using RSRHSSYPAGT as substrate measured after 40 mins in presence of [gamma33P]ATP by scintillation counting method relative to control
[4] = biological target: Tyrosine-protein kinase Fyn (Homo sapiens) (UniProt P06241); assay: Inhibition of recombinant full-length human Fyn at 1 uM using KVEKIGEGTYGVVYK as substrate measured after 40 mins in presence of [gamma33P]ATP by scintillation counting method relative to control
[5] = biological target: Calcium/calmodulin-dependent protein kinase type II subunit beta (Homo sapiens) (UniProt Q13554); assay: Inhibition of recombinant human CaMK2 beta (1 to 315 resiudes) at 1 uM using calmodulin as substrate measured after 40 mins in presence of [gamma33P]ATP by scintillation counting method relative to control
[6] = biological target: CDK3/Cyclin E (Homo sapiens) (UniProt P24864+Q00526); assay: Inhibition of recombinant full-length human CDK3/cyclinE at 1 uM using Histone H1 as substrate measured after 40 mins in presence of [gamma33P]ATP by scintillation counting method relative to control; format: protein-complex assay
[7] = biological target: Calcium/calmodulin-dependent protein kinase type II subunit alpha (Homo sapiens) (UniProt Q9UQM7); assay: Inhibition of full-length recombinant human CaMK2 alpha at 1 uM using KKLNRTLSFAEPG as substrate measured after 40 mins in presence of [gamma33P]ATP by scintillation counting method relative to control
How it was run: (§2)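 Percent inhibition of kinase activity at a single compound concentration, measured by the outsourced Eurofins KinaseProfiler panel. Values are the mean of two independent experiments.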

[8] = test system: Macrophage colony-stimulating factor 1 receptor (Homo sapiens), P07333 [Y969C]; assay: Inhibition of recombinant human Fms (538 to end residues) Y969C mutant at 1 uM using EEEEYEEEEEEYYIIEEEEEEYEEEEEEYYEEEEEEKKKK as substrate measured after 40 mins in presence of [gamma33P]ATP by scintillation counting method relative to control
[9] = biological target: Ribosomal protein S6 kinase alpha-4 (Homo sapiens) (UniProt O75676); assay: Inhibition of recombinant human MSK2 (2 to end residues) at 1 uM using GRPRTSSFAEGKK as substrate measured after 40 mins in presence of [gamma33P]ATP by scintillation counting method relative to control
[10] = Intrinsic clearance in Sprague-Dawley rat liver microsomes at 2 uM in presence of NADPH measured up to 1 hr by HPLC analysis; format: ADME, Microsome
[11] = test system: Angiopoietin-1 receptor (Homo sapiens), Q02763 [Q939H,Q940H,Y897S]; assay: Inhibition of human Tie2 Q939H/Q940H/Y897S mutant (771 to end residues) at 1 uM using EFPIYDFLPAKKK as substrate measured after 40 mins in presence of [gamma33P]ATP by scintillation counting method relative to control
How it was run: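 Single-point inhibition at 1 µM was measured in the Eurofins KinaseProfiler panel. Values are the mean of two independent experiments.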

[12] = biological target: Serine/threonine-protein kinase MAK (Homo sapiens) (UniProt P20794); assay: Inhibition of recombinant full-length human MAK at 1 uM using RRRFRPASPLRGPPK as substrate measured after 120 mins in presence of [gamma33P]ATP by scintillation counting method relative to control
[13] = biological target: Ephrin type-A receptor 7 (Homo sapiens) (UniProt Q15375); assay: Inhibition of recombinant human EphA7 (613 to 909 residues) at 1 uM using KTFCGTPEYLAPEVRREPRILSEEEQEMFRDFDYIADWC as substrate measured after 40 mins in presence of [gamma33P]ATP by scintillation counting method relative to control
[14] = biological target: cAMP-dependent protein kinase catalytic subunit PRKX (Homo sapiens) (UniProt P51817); assay: Inhibition of recombinant full-length human PrKX at 1 uM using RRRLSFAEPG as substrate measured after 40 mins in presence of [gamma33P]ATP by scintillation counting method relative to control
NCI-H1299 [15] = assay: Inhibition of tumorsphere formation in human H1299 cells assessed as reduction in side population ratio at 0.25 to 1 uM by PI/Hoechst 33342 staining based flow cytometry; format: functional, cell-based
[16] = biological target: Casein kinase II subunit alpha (Homo sapiens) (UniProt P68400); assay: Inhibition of full length recombinant human CK2alpha1 at 1 uM using RRRDDDSDDD as substrate measured after 40 mins in presence of [gamma33P]ATP by scintillation counting method relative to control
[17] = test system: SNF-related serine/threonine-protein kinase (Homo sapiens), Q9NRH2 [UNDEFINED MUTATION]; assay: Inhibition of human SNRK E97G/P116A mutant (1 to 505 residues) at 1 uM using KKLRRTLSFAEPG as substrate measured after 40 mins in presence of [gamma33P]ATP by scintillation counting method relative to control; how it was run: as §2
[18] = biological target: Phosphatidylinositol 4-phosphate 5-kinase type-1 gamma (Homo sapiens) (UniProt O60331); assay: Inhibition of recombinant full-length human PIP5K1gamma at 1 uM using phosphatidylinositol 4-phosphate as substrate measured after 40 mins by HTRF assay relative to control
NCI-H1299 [19] = assay: Induction of apoptosis in human H1299 cells assessed as necrotic cells at 0.25 uM after 48 hrs by AnnexinV-FITC/PI staining-based flow cytometric analysis (reference value: 0.9%); format: functional
[20] = biological target: Calcium/calmodulin-dependent protein kinase type 1G (Homo sapiens) (UniProt Q96NX5); assay: Inhibition of full-length recombinant human CaMK1 gamma at 1 uM using KKLRRTLSFAEPG as substrate measured after 40 mins in presence of [gamma33P]ATP by scintillation counting method relative to control; how it was run: as §2
Calcium/calmodulin-dependent protein kinase type 1G (Homo sapiens), sequence (Q96NX5 whole entry): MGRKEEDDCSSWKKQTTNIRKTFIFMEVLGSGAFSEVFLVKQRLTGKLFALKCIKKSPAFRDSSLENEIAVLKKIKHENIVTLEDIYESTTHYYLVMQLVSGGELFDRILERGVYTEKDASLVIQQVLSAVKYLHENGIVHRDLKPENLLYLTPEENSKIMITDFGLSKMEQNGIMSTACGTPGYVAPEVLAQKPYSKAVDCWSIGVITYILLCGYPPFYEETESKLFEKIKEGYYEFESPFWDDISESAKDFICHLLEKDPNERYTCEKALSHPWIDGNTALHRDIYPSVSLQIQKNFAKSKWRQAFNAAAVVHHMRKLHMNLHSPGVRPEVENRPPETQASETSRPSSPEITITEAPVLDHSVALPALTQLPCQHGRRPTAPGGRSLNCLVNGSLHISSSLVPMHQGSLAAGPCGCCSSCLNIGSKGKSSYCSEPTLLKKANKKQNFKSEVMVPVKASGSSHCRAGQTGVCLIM

Serine/threonine-protein kinase MAK (Homo sapiens), sequence (P20794 whole entry, the tested form may be a part): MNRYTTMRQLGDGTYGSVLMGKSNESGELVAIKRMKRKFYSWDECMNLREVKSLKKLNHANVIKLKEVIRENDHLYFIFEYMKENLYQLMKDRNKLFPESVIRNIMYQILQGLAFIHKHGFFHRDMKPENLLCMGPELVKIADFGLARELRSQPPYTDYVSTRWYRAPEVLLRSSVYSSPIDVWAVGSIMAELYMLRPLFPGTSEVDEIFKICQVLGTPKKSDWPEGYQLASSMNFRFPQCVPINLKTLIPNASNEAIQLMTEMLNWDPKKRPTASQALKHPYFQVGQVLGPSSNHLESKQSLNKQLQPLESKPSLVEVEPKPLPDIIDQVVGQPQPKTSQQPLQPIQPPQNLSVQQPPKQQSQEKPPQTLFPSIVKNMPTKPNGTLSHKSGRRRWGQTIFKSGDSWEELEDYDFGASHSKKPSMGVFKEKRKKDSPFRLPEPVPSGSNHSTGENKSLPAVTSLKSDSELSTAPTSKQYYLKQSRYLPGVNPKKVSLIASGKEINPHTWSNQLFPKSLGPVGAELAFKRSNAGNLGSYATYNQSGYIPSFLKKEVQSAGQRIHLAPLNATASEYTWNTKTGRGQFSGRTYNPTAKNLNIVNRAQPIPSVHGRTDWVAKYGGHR
Angiopoietin-1 receptor (Homo sapiens), Q02763 [Q939H,Q940H,Y897S], sequence (Q02763 whole entry Y897S/Q939H/Q940H): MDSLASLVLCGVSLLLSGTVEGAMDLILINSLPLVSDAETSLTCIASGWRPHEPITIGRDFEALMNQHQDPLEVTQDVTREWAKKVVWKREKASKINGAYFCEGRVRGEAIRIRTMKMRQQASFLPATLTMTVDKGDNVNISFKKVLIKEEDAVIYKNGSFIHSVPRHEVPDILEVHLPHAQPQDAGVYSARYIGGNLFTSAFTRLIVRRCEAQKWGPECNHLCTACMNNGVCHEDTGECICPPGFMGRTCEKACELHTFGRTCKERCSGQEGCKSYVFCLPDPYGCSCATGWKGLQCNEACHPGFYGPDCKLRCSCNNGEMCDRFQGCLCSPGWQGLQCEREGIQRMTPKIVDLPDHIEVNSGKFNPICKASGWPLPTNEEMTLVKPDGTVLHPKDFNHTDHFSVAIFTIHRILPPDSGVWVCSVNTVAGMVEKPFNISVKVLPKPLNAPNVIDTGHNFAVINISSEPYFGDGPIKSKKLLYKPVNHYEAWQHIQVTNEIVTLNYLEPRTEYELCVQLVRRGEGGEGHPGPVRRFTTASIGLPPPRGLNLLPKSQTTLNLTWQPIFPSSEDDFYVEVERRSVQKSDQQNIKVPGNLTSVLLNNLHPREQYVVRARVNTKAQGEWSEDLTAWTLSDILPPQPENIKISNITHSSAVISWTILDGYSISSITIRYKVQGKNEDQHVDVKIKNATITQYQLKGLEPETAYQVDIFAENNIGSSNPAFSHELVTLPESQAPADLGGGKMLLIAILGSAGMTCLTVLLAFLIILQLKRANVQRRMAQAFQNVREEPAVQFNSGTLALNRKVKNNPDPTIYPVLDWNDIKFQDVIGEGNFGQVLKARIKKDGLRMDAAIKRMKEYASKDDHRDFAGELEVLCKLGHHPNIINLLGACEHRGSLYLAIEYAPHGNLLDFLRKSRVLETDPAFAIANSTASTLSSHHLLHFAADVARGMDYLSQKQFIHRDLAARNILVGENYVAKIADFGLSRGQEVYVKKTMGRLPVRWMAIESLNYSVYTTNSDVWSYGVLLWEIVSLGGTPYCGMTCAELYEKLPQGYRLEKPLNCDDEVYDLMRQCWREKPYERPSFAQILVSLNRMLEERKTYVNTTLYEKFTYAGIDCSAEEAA
Casein kinase II subunit alpha (Homo sapiens), sequence (P68400 whole entry, looked up, the tested form may be a part): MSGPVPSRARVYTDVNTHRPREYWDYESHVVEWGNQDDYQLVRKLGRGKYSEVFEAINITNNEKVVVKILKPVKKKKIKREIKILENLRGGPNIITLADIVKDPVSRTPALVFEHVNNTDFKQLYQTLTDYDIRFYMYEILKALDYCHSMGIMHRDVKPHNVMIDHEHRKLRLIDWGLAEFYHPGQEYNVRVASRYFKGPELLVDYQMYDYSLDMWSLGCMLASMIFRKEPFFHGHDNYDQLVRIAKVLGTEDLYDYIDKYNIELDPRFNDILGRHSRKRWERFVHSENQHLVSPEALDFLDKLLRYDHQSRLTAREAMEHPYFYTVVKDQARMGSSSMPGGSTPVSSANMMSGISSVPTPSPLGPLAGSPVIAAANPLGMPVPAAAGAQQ
Ephrin type-A receptor 7 (Homo sapiens), sequence (Q15375 28-998 limits assumed): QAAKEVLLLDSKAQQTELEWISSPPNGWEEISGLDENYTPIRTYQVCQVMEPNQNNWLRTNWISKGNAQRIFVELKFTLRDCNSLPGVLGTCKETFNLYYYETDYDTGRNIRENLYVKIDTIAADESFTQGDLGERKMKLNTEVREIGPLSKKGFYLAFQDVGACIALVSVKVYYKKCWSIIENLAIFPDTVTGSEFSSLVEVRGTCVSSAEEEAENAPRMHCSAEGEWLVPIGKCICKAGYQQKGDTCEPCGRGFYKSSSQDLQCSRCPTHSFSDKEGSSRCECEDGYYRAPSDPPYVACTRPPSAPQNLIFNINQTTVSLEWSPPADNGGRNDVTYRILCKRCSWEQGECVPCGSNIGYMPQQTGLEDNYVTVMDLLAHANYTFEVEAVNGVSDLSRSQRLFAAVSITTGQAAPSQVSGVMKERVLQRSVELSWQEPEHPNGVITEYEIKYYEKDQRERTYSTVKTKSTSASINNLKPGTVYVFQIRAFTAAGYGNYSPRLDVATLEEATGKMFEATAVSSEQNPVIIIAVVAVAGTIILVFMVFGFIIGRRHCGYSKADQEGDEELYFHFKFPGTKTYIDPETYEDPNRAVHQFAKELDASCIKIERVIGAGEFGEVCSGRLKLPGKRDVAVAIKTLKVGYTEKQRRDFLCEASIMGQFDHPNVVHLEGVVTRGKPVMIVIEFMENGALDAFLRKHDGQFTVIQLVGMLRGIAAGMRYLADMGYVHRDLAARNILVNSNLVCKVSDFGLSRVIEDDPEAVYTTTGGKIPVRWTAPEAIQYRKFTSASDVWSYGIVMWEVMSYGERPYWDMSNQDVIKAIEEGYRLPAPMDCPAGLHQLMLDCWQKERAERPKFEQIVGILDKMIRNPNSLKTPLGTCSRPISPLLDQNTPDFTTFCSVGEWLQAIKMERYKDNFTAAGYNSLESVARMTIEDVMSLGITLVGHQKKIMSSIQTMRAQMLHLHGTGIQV
CDK3/Cyclin E (Homo sapiens), sequence (P24864 whole entry, looked up): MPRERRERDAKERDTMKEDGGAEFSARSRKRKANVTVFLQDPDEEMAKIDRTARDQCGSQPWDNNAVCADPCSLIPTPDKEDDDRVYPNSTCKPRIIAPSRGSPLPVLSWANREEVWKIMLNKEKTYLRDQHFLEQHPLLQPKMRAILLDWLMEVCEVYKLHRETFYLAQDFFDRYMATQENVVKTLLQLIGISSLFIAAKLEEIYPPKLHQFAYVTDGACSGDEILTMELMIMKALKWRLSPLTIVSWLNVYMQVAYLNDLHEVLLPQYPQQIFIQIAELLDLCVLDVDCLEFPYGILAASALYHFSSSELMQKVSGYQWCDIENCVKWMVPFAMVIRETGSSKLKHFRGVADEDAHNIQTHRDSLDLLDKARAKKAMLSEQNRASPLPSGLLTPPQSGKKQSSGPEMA
CDK3/Cyclin E (Homo sapiens), sequence (Q00526 whole entry, looked up): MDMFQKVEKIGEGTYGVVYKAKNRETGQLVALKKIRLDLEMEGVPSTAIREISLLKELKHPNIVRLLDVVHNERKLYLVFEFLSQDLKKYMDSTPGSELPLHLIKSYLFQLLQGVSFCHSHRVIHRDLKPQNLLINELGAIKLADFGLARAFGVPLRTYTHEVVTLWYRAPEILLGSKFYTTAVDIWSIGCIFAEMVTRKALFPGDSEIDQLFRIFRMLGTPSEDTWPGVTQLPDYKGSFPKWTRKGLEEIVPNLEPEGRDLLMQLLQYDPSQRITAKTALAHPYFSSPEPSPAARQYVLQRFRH
Tyrosine-protein kinase Fyn (Homo sapiens), sequence (P06241 2-537 limits assumed): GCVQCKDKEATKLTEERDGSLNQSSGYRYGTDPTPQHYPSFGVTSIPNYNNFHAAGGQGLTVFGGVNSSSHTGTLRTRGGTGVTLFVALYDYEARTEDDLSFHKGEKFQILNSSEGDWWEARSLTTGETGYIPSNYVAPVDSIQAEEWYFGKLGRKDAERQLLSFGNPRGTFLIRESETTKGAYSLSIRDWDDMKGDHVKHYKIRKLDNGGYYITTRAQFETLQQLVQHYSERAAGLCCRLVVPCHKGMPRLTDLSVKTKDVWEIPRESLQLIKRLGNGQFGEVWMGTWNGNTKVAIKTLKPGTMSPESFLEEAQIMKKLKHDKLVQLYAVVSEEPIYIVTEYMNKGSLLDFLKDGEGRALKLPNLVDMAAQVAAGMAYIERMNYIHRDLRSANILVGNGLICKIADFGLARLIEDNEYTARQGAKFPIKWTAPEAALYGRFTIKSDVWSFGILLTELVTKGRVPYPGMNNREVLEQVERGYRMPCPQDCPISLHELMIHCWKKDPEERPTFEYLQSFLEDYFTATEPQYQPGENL

## CN(C)C(=O)c1cc2cnc(Nc3ccc(NC(=O)CCCCCCCN=C=S)cc3)nc2n1C1CCCC1
SiHa
  inhibition at 0.5 µM: 11%
[1]
  inhibition: 45%
[2]
  inhibition: 19%
A549
  inhibition at 10 µM: 99.2%
[3]
  inhibition: -8%
[4]
  inhibition: 2%
[5]
  inhibition: 29%
[6]
  inhibition: 82%
[7]
  inhibition: 61%
[8]
  inhibition: 40%
[9]
  inhibition: 6%
[10]
  CLH: 57 µL/min/mg
[11]
  inhibition: 20%
[12]
  inhibition: 94%
[13]
  inhibition: 6%
[14]
  inhibition: -1%
NCI-H1299 [15]
  inhibition: Active
[16]
  inhibition: -5%
[17]
  inhibition: 7%
[18]
  inhibition: 0%
NCI-H1299 [19]
  Activity: 0.669%
[20]
  inhibition: 21%
